Test results as given in ChEMBL document CHEMBL1123041, “Synthesis of new bis(aminoethanethiol) (BAT) derivatives: possible ligands for 99mTc brain imaging agents” (J Med Chem, 1985).

Experiments:
[1] = tested on: Rattus norvegicus; assay: Biodistribution in Sprague-Dawley rat thyroid 2 minutes after intravenous administration, [99mTc]/[125I]IAP ratio); type: ADME, organism-based, Thyroid gland; conditions: in vivo
Method in brief: (§1)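 99mTc complex and [125I]iodoantipyrine were co-injected iv into rats. Rats were killed by cardiectomy at 2 or 15 min, and organs were excised, weighed and gamma-counted in two channels with spillover correction. The ratio is 99mTc percent dose divided by 125I percent dose in the same organ, averaged over three rats. Radiochemical purity of the complexes was >95% by reversed-phase HPLC.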

[2] = tested on: Rattus norvegicus; assay: Biodistribution in Sprague-Dawley rat heart 2 minutes after intravenous administration, [99mTc]/[125I]IAP ratio); type: ADME, organism-based; conditions: in vivo; method in brief: as §1
[3] = tested on: Rattus norvegicus; assay: Biodistribution in Sprague-Dawley rat brain 2 minutes after intravenous administration, [99mTc]/[125I]IAP ratio); type: ADME, organism-based; conditions: in vivo; method in brief: as §1
[4] = Partition coefficient was determined atpH 7.0.; type: ADME; conditions: octanol/water, pH 7
Method in brief: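 99mTc-labelled BAT complex shaken with 3 g each of 1-octanol and 0.1 M phosphate buffer (pH 7.0), vortexed 3 min at room temperature, centrifuged 5 min. Two 0.5 g samples per layer counted in a well counter; PC = cpm/g octanol over cpm/g buffer. Octanol layer repartitioned until values were consistent; usually repeated three times.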

[5] = tested on: Rattus norvegicus; assay: Biodistribution in Sprague-Dawley rat thyroid 15 minutes after intravenous administration, [99mTc]/[125I]IAP ratio); type: ADME, organism-based, Thyroid gland; conditions: in vivo, 0.25 h; method in brief: as §1
[6] = tested on: Rattus norvegicus; assay: Biodistribution in Sprague-Dawley rat kidneys(2) 2 minutes after intravenous administration, [99mTc]/[125I]IAP ratio); type: ADME, organism-based, Kidney; conditions: in vivo; method in brief: as §1
[7] = tested on: Rattus norvegicus; assay: Biodistribution in Sprague-Dawley rat brain 15 minutes after intravenous administration, [99mTc]/[125I]IAP ratio); type: ADME, organism-based; conditions: in vivo, 0.25 h; method in brief: as §1
[8] = organism: Homo sapiens; assay: The human serum protein binding activity was determined; type: functional
Method in brief: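 Equilibrium dialysis: 0.4 mL pooled human serum against 0.4 mL 0.15 M phosphate buffer pH 7.4 containing 99mTc complex (~0.025 μCi), rotated 18 h at 37 °C. Both sides weighed and counted; percent free = buffer/serum radioactivity concentration ratio × 100. Membrane counted afterwards to check membrane binding.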

[9] = tested on: Rattus norvegicus; assay: Biodistribution in Sprague-Dawley rat small intestine 2 minutes after intravenous administration, [99mTc]/[125I]IAP ratio); type: ADME, organism-based; conditions: in vivo; method in brief: as §1
[10] = tested on: Rattus norvegicus; assay: Biodistribution in Sprague-Dawley rat muscle 15 minutes after intravenous administration, [99mTc]/[125I]IAP ratio); type: ADME, organism-based, Muscle tissue; conditions: in vivo, 0.25 h; method in brief: as §1
[11] = tested on: Rattus norvegicus; assay: Biodistribution in Sprague-Dawley rat stomach 15 minutes after intravenous administration, [99mTc]/[125I]IAP ratio); type: ADME, organism-based; conditions: in vivo, 0.25 h; method in brief: as §1
[12] = tested on: Rattus norvegicus; assay: Biodistribution in Sprague-Dawley rat blood 15 minutes after intravenous administration, [99mTc]/[125I]IAP ratio); type: ADME, organism-based; conditions: in vivo, 0.25 h; method in brief: as §1
[13] = tested on: Rattus norvegicus; assay: Biodistribution in Sprague-Dawley rat liver 15 minutes after intravenous administration, [99mTc]/[125I]IAP ratio); type: ADME, organism-based; conditions: in vivo, 0.25 h; method in brief: as §1
[14] = tested on: Rattus norvegicus; assay: Biodistribution in Sprague-Dawley rat kidneys(2) 15 minutes after intravenous administration, [99mTc]/[125I]IAP ratio); type: ADME, organism-based, Kidney; conditions: in vivo, 0.25 h; method in brief: as §1
[15] = tested on: Rattus norvegicus; assay: Biodistribution in Sprague-Dawley rat muscle 2 minutes after intravenous administration, [99mTc]/[125I]IAP ratio); type: ADME, organism-based, Muscle tissue; conditions: in vivo; method in brief: as §1
[16] = tested on: Rattus norvegicus; assay: Biodistribution in Sprague-Dawley rat lungs(2) 15 minutes after intravenous administration, [99mTc]/[125I]IAP ratio); type: ADME, organism-based, Lung; conditions: in vivo, 0.25 h; method in brief: as §1
[17] = tested on: Rattus norvegicus; assay: Biodistribution in Sprague-Dawley rat stomach 2 minutes after intravenous administration, [99mTc]/[125I]IAP ratio); type: ADME, organism-based; conditions: in vivo; method in brief: as §1
[18] = tested on: Rattus norvegicus; assay: Biodistribution in Sprague-Dawley rat skin 2 minutes after intravenous administration, [99mTc]/[125I]IAP ratio); type: ADME, organism-based, Zone of skin; conditions: in vivo; method in brief: as §1
[19] = tested on: Rattus norvegicus; assay: Biodistribution in Sprague-Dawley rat spleen 15 minutes after intravenous administration, [99mTc]/[125I]IAP ratio); type: ADME, organism-based; conditions: in vivo, 0.25 h; method in brief: as §1
[20] = tested on: Rattus norvegicus; assay: Biodistribution in Sprague-Dawley rats heart 15 minutes after intravenous administration, [99mTc]/[125I]IAP ratio); type: ADME, organism-based; conditions: in vivo, 0.25 h; method in brief: as §1
[21] = tested on: Rattus norvegicus; assay: Biodistribution in Sprague-Dawley rat small intestine 15 minutes after intravenous administration, [99mTc]/[125I]IAP ratio); type: ADME, organism-based; conditions: in vivo, 0.25 h; method in brief: as §1
[22] = tested on: Rattus norvegicus; assay: Biodistribution in Sprague-Dawley rat blood 2 minutes after intravenous administration, [99mTc]/[125I]IAP ratio); type: ADME, organism-based; conditions: in vivo; method in brief: as §1
[23] = tested on: Rattus norvegicus; assay: Biodistribution in Sprague-Dawley rat spleen 2 minutes after intravenous administration, [99mTc]/[125I]IAP ratio); type: ADME, organism-based; conditions: in vivo; method in brief: as §1
[24] = tested on: Rattus norvegicus; assay: Biodistribution in Sprague-Dawley rat lungs(2) 2 minutes after intravenous administration, [99mTc]/[125I]IAP ratio); type: ADME, organism-based, Lung; conditions: in vivo; method in brief: as §1
[25] = tested on: Rattus norvegicus; assay: Biodistribution in Sprague-Dawley rat skin 15 minutes after intravenous administration, [99mTc]/[125I]IAP ratio); type: ADME, organism-based, Zone of skin; conditions: in vivo, 0.25 h; method in brief: as §1
[26] = tested on: Rattus norvegicus; assay: Biodistribution in Sprague-Dawley rat liver 2 minutes after intravenous administration, [99mTc]/[125I]IAP ratio); type: ADME, organism-based; conditions: in vivo; method in brief: as §1

Dose [1]: 0.088%
Dose [2]: 0.887%
Dose [3]: 0.24%
Partition coefficient [4]: 64.5
Dose [5]: 0.053%
Dose [6]: 2.21%
Dose [7]: 0.15%
Free [8]: 42.5%
Dose [9]: 4.46%
Dose [10]: 14.9%
Dose [11]: 0.85%
Dose [12]: 9.14%
Dose [13]: 16.8%
Dose [14]: 2.39%
Dose [15]: 13.4%
Dose [16]: 1.31%
Dose [17]: 1.12%
Dose [18]: 6.72%
Dose [19]: 0.309%
Dose [20]: 0.3%
Dose [21]: 19.5%
Dose [22]: 18.1%
Dose [23]: 0.349%
Dose [24]: 2.27%
Dose [25]: 6.53%
Dose [26]: 16.7%
Compound: CC(C)(S)CNCC(CO)NCC(C)(C)S.Cl.Cl (stereo unspecified)
